Assay outcomes: PubChem, Broad Institute
The entries come from a sample that favours hits as a whole.
IDH1 mut inh: IDH1 R132H (human) inhibition | O75874 | IDH1 R132H reductase, diaphorase/resazurin fluorescence, 60 min | inhibition, % at 10 µM | 70,000 tested, 0.18% active | AID 624101; in the data active = inhibition above about 34%; inconclusive = no clear call, values can overlap the other calls; inactive = below about 11%
Target sequence (O75874 whole entry R132H): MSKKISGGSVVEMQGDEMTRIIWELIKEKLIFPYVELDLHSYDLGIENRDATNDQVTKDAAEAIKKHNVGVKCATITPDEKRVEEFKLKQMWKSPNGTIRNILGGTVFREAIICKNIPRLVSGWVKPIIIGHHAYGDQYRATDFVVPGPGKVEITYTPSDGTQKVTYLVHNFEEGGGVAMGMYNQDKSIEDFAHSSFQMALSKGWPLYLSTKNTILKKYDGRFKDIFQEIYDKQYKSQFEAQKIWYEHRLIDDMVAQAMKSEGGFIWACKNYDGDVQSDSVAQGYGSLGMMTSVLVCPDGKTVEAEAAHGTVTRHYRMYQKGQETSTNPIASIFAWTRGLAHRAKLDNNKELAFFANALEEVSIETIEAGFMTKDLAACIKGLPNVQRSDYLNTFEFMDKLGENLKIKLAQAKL
GASC1 inh: inhibitors of human demethylase GASC-1 KDM4C | inhibition, % at 12.5 µM | AID 720574 | 96,000 tested, 0.15% active | GST-KDM4C 2-372, H3K9me3 peptide, LANCE TR-FRET;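 active = mean replicate inhibition above about 25%, with at least 55% of replicates also reaching it, limit read from the data, passing the limit was not always enough; inconclusive = only one of those two conditions met; inactive = neither condition met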
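System: N-terminal GST-fused human GASC-1 (KDM4C) fragment, residues 2-372; amount: enzyme final amount 10 nM; incubation: reaction 30 min RT, detection step 1 h RT; medium: HEPES buffer, pH 7.5, plus ascorbate; technique: LANCE TR-FRET, Eu antibody, ULight-streptavidin, EDTA, ex 340 nm, em 618/671 nm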
T cruzi growth-1: inhibitors of T. cruzi proliferation. AID 624255. inhibition, % at 8.34 µM. T. cruzi beta-gal in NIH3T3, GalScreen luminescence, 90 h. 77,000 tested, 5.9% active;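 active = mean inhibition above about 93%, with at least 55% of replicates each passing it, limit read from the data, passing the limit was not always enough; inconclusive = only one of those two conditions holds; inactive = neither condition holds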
T cruzi growth-2: Trypanosoma cruzi proliferation inhibition. shares compounds with T cruzi growth-1. T. cruzi beta-gal in NIH3T3, GalScreen luminescence, 90 h. inhibition, % at 8.35 µM. 5,600 tested, 72% active;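 active = mean replicate inhibition above about 95% and at least 55% of replicates individually reaching it, limit read from the data; inconclusive = only one of the two criteria is met; inactive = neither criterion is met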
T cruzi growth-3: blocks T. cruzi growth in NIH3T3 host cells; shares compounds with T cruzi growth-1; T. cruzi beta-gal in NIH3T3, GalScreen luminescence, 90 h; inhibition, % at 2.09 µM; 5,600 tested, 21% active;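 active = mean inhibition above about 95%, with at least 55% of replicates also reaching it, limit read from the data; inconclusive = meets just one of the two conditions; inactive = meets neither condition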
NIH3T3 tox: kills mouse NIH/3T3 fibroblasts | shares compounds with T cruzi growth-1 | NIH/3T3 viability, CellTiter-Glo ATP luminescence, 90 h | cytotoxicity (signal decrease), % at 8.35 µM | 5,600 tested, 14% active | AID 651742;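 active = mean signal decrease across replicates above about 35% based on untreated-well scatter, with enough replicates individually passing, limit read from the data; inconclusive = no rule stated though some were filed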
3T3 cytotox 2: kills mouse NIH/3T3 fibroblasts | shares compounds with T cruzi growth-1 | NIH/3T3 viability, CellTiter-Glo ATP luminescence, 90 h | inhibition, % at 24.9 µM | 5,600 tested, 56% active;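 active = mean loss of cell viability signal at or above a set limit, and enough replicates individually reaching it; inconclusive = meets only the mean limit or only the replicate share; inactive = meets neither condition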
Of the large screens only hits and unclear results are named; the others gave an inactive call (follow-up assays come after a bar, where shown).

N#C[C@H]1[C@H](c2ccc(C#CC3(O)CCCC3)cc2)[C@H](CO)N1C(=O)C1CCC1	T cruzi growth-1 100 (no result: IDH1 mut inh) | T cruzi growth-2 107 | T cruzi growth-3 inactive | NIH3T3 tox inactive | 3T3 cytotox 2 64
OC[C@@H]1[C@@H](c2ccc(-c3ccccc3)cc2)[C@H]2CN(Cc3cncnc3)CCCCN12	none (no result: IDH1 mut inh)
CC=Cc1ccc2n(c1=O)C[C@H]1[C@H](CO)[C@@H](C(=O)NCc3ccccc3Cl)N(S(C)(=O)=O)[C@@H]21 (mixture of isomers)	T cruzi growth-1 107 (no result: IDH1 mut inh) | T cruzi growth-2 inactive | T cruzi growth-3 inactive | NIH3T3 tox inactive | 3T3 cytotox 2 inactive
C[C@@H]1CCCCO[C@@H](CN(C)C(=O)Nc2ccc(C(F)(F)F)cc2)[C@H](C)CN([C@@H](C)CO)C(=O)c2cc(NC(=O)Nc3ccc(C(F)(F)F)cc3)ccc2O1	T cruzi growth-1 116 | T cruzi growth-2 99 | T cruzi growth-3 113 | NIH3T3 tox inactive | 3T3 cytotox 2 inactive
CO[C@@H]1CN(C)C(=O)c2ccc(NC(=O)c3ccccc3F)cc2OC[C@H](C)N(C(C)=O)C[C@H]1C	none
Cc1ccc(S(=O)(=O)N(C)C[C@@H]2Oc3ccc(NC(=O)c4ccncc4)cc3CC(=O)N([C@H](C)CO)C[C@@H]2C)cc1	none (no result: IDH1 mut inh)
COc1cccc(S(=O)(=O)N2C[C@@H](O)COC[C@@H]3O[C@H](CC(=O)N4CCCCC4)CC[C@H]32)c1	none (no result: IDH1 mut inh)
CCCC#Cc1ccc([C@@H]2[C@@H](C#N)N(C(=O)C3CCC3)[C@@H]2CO)cc1	T cruzi growth-1 99 (no result: IDH1 mut inh) | T cruzi growth-2 99 | T cruzi growth-3 inactive | NIH3T3 tox inactive | 3T3 cytotox 2 33
C[C@@H]1CN([C@H](C)CO)C(=O)c2cccc(NC(=O)Nc3ccc4c(c3)OCO4)c2O[C@@H]1CN(C)C(=O)Nc1cccc2ccccc12	none (no result: IDH1 mut inh)
CCN1[C@@H]2Cn3c(ccc(/C=C/c4ccccc4)c3=O)[C@H]1[C@@H](C(=O)N1CCOCC1)[C@@H]2CO	none (no result: IDH1 mut inh)
CCC(=O)N1[C@H](CO)[C@H](c2ccccc2)[C@H]1CN(CC)C(=O)c1cccc(F)c1	none (no result: IDH1 mut inh)
CN(C)C(=O)c1cccc(-c2ccc([C@@H]3[C@@H](CO)N4CCCCN(S(C)(=O)=O)C[C@@H]34)cc2)c1	T cruzi growth-1 99.3 (no result: IDH1 mut inh) | T cruzi growth-2 inconclusive | T cruzi growth-3 inactive | NIH3T3 tox inactive | 3T3 cytotox 2 inactive
C[C@H](CO)N1C[C@H](C)[C@@H](CN(C)C(=O)c2ccccc2)OCCCC[C@H](C)Oc2ccc(NC(=O)Nc3ccc(C(F)(F)F)cc3)cc2C1=O	none (no result: IDH1 mut inh)
C[C@@H]1CCCCO[C@@H](CN(C)Cc2ccccc2)[C@H](C)CN([C@H](C)CO)C(=O)c2cc(NC(=O)NC3CCCCC3)ccc2O1	T cruzi growth-1 inconclusive (no result: IDH1 mut inh) | T cruzi growth-2 107 | T cruzi growth-3 inactive | NIH3T3 tox inactive | 3T3 cytotox 2 100
O=C(C1CC1)N1CC[C@@H]2[C@H]1c1cc(C#Cc3ccc(F)cc3)ccc1N[C@@H]2CO	none (no result: IDH1 mut inh)
COc1ccc(NC(=O)N2CCCCN3[C@@H](CO)[C@@H](c4ccc(C#Cc5ccccc5)cc4)[C@@H]3C2)cc1	none (no result: IDH1 mut inh, GASC1 inh)
Cc1noc(C)c1S(=O)(=O)N(C)C[C@@H]1Oc2ccc(NC(=O)Cc3cn(C)c4ccccc34)cc2CC(=O)N([C@H](C)CO)C[C@@H]1C	none
C[C@@H]1CN([C@H](C)CO)C(=O)CCCn2cc(nn2)CO[C@@H]1CN(C)C(=O)Cc1ccccc1	none
Cc1ccc(F)cc1S(=O)(=O)N1CCN(Cc2cccc(OCCO)c2)CC1	none (no result: GASC1 inh, T cruzi growth-1)
Cc1cccc(S(=O)(=O)N2C[C@H](O)COC[C@@H]3O[C@@H](CC(=O)Nc4ccc(-c5ccccc5)cc4)CC[C@H]32)c1	T cruzi growth-1 111.3 (no result: IDH1 mut inh) | T cruzi growth-2 96.8 | T cruzi growth-3 inconclusive | NIH3T3 tox 59.7 | 3T3 cytotox 2 78.4
C[C@@H]1CN([C@H](C)CO)C(=O)c2cc(NS(=O)(=O)c3cccs3)ccc2O[C@@H]1CN(C)CC1CCCCC1	none
